# Reference: the RNAGym collection of RNA variant scans (doi:10.1126/science.aae0568)
# Fewer inactive variants are shown than the library holds.
# B1: tRNA (parent)
# chain: GUUCCGUUGGCGUAAUGGUAACGCGUCUCCCUCCUAAGGAGAAGACUGCGGGUUCGAGUCCCGUACGGAACG
# Variants of: B1
# Experiment: yeast fitness relative to wild type (ratio to wild type); higher = fitter; tRNA-Arg(CCU), competitive growth, 37 C, YPD
# Summary of the method: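 Genotype frequency changes were the basis for Darwinian fitness relative to wild type. The frequencies came from 100-nucleotide paired-end sequencing of gene amplicons from the start population and each end population of pooled yeast strains with tRNA-Arg(CCU) gene variants at the native locus. Competition ran in YPD at 37°C for 24 hours in six replicates, genotypes needed ≥ 100 starting reads, and estimates < 0.5 were set to 0.5.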
row,Variant,yeast fitness
1,C4U G25A G48C A57U,≤ 0.5
2,C4U G23A,0.783
3,C5A A15G C33A,≤ 0.5
4,C4U U47C C66U,0.766
5,C4U U19C C31A G41C C55A,≤ 0.5
6,C4U U26G C62G A70U,≤ 0.5
7,C4U G17A G18A C34U G56C,≤ 0.5
8,C4U U7A U54G,≤ 0.5
9,C4U G18A A20G G23C C24G C46G,≤ 0.5
10,C4U G12A G48C,0.648
11,C5A A15U A21U C66U G67U A70G,≤ 0.5
12,C5A A20U C31G G58A C62U A69C,≤ 0.5
13,C4U U26A A37G C66G,≤ 0.5
14,C5A A14G A40G G41A A45U U53C A57C,≤ 0.5
15,C4U G67A A69U,0.684
16,C4U U16A A37U C55G,≤ 0.5
17,C4U G23C A36C A70U,≤ 0.5
18,C5A A14G A43U,≤ 0.5
19,C4U U8C A40U G50C,≤ 0.5
20,C5A A20G U26C A40C,≤ 0.5
21,C4U U19A C30G A36C C66A G68C,≤ 0.5
22,C4U U28C C30A,0.755
23,C4U G41A A42C,≤ 0.5
24,C4U G41C C55G,0.539

row,Variant,yeast fitness
1,C5A A15C G67U,0.526
2,C4U U16A A40U,0.666
3,C4U U28A,0.749
4,C4U G39A,0.982
5,C4U G39C,0.829
6,C4U G41C G51C G58C,≤ 0.5
7,C4U G39C C49U,0.62
8,C4U U16A A20G C49U C66U,≤ 0.5
9,C4U U32A G52C C55U C66U,≤ 0.5
10,C4U U32A C49U,0.61
11,C4U G18A C22U A40C G68C,0.591
12,C5A A14G C60G,≤ 0.5
13,C4U G52A C55U U64C,≤ 0.5
14,C4U U26G C29U A65U,≤ 0.5
15,C5A A21C,0.821
16,C5A A15G C34U A40C G56A G63A,≤ 0.5
17,C4U U8C C29U A43U,≤ 0.5
18,C4U G39C C60U,≤ 0.5
19,C4U G52A U59A,0.592
20,C4U G41C A65G,0.65
21,C4U U28C C49G,0.598
22,C5A A15U G38C G39A A43C C60G A65C,≤ 0.5
23,C4U G18A G23C C24G C46G C66G,≤ 0.5
24,C5A A20U A21U C34G A65G G67A,≤ 0.5

row,Variant,yeast fitness
1,C4U U16A A20U U28C U35C G39C A42C G48A,≤ 0.5
2,C4U U16A A20C,0.58
3,C4U U16A A20G,0.665
4,C4U G56A G67A,0.649
5,C4U G25A A36G,0.641
6,C5A A20U C29A G68A,≤ 0.5
7,C4U U19A C31G A65C C66U,≤ 0.5
8,C5A A15U C24G,≤ 0.5
9,C4U G39C G48C C62G,0.549
10,C5A A14C A15G C49A,0.572
11,C4U G10C G48C G56C,≤ 0.5
12,C5A A14C G68A,≤ 0.5
13,C5A A20U A65G,0.591
14,C4U G12A C24A C61U,0.609
15,C4U U59C,0.853
16,C4U G18C C49U C61A,≤ 0.5
17,C5A A15C A69U,0.552
18,C4U G39C U54C,≤ 0.5
19,C4U U7G A37G,0.536
20,C4U G56C,0.655
21,C4U G18A A69U,0.743
22,C4U U8A A37C,0.821
23,C4U U7G C34G G48C C61U,≤ 0.5
24,C4U G56A U59C A65C A70G,≤ 0.5

row,Variant,yeast fitness
1,C5A A14G C24A A43G G63U,≤ 0.5
2,C4U U35C G50A C66A,0.689
3,C4U G18C A45U C49U,≤ 0.5
4,C4U G12C U64C,0.696
5,C5A A15G C33A C61U,0.531
6,C4U U7A U8A A40U C61U,≤ 0.5
7,C4U G12A C27G C34A C49A C60G C61U,0.522
8,C4U G18A G23C C24G C46G A57G,≤ 0.5
9,C4U U26A A37G,≤ 0.5
10,C4U U7A U8A,≤ 0.5
11,C4U U7C G10A A14U C27G A36G,0.505
12,C4U U7G A14U,≤ 0.5
13,C4U U13A A14U C29U C30U A37G,≤ 0.5
14,C4U G17A C22U,≤ 0.5
15,C4U U26C A36C,≤ 0.5
16,C5A A15U U64C,0.615
17,C4U U54C C62U,0.578
18,C4U U13C C30G C55U,0.761
19,C4U G18C C24U C61G,≤ 0.5
20,C5A A14G C24A G63A A69U,≤ 0.5
21,C4U G41C C66A,≤ 0.5
22,C4U U8C A42G,0.69
23,C4U U8C A42C,0.539
24,C4U U26G G44A,0.591

row,Variant,yeast fitness
1,C4U U26C C27U,0.678
2,C5A A20U A36G,≤ 0.5
3,C4U G17C,0.709
4,C4U G12A C24A G67C,≤ 0.5
5,C5A A14C C29A G41C,0.683
6,C4U G12C U64C A70U,≤ 0.5
7,C5A A20U A37G,≤ 0.5
8,C4U U7G C34G A70U,≤ 0.5
9,C4U G17C C22U A37C,≤ 0.5
10,C4U U7C C49G,0.534
11,C4U G18C C27U C33G A43C A70U,0.659
12,C4U G17A A37U U59C,≤ 0.5
13,C4U G52A C60A,0.823
14,C5A A15C U16A C31G C34U A69U,≤ 0.5
15,C4U U19A G50A G68U,≤ 0.5
16,C4U U32A U64G,≤ 0.5
17,C5A A14G C22G C27U A37U,≤ 0.5
18,C4U U7A A36U A45U A57G A70G,≤ 0.5
19,C4U G10C U35C G41A,≤ 0.5
20,C5A A14G C24A,0.565
21,C4U U8A U13C A57U C60G G68C,≤ 0.5
22,C4U U35C C61A,0.555
23,C4U U32C,0.944
24,C4U U7A C30G C34G A40C C66A A69C,0.559

row,Variant,yeast fitness
1,C4U U28G C49A C62G,≤ 0.5
2,C4U U19A C29U C33G C62A,≤ 0.5
3,C4U G18C C46U C60G,≤ 0.5
4,C4U G12A A20G C22U C55U,0.606
5,C4U U35A A36U C61U,≤ 0.5
6,C4U G44C,1.01
7,C4U G44A,1.05
8,C4U G44C C46A G56C,≤ 0.5
9,C4U G25A A70U,0.77
10,C4U G25A,0.895
11,C4U G25A G41A G56C A65C,≤ 0.5
12,C4U G23A U26C,≤ 0.5
13,C4U G18C G68C,0.535
14,C4U G25C C30G C55A,0.561
15,C4U G12A C62G,0.53
16,C5A A15C C62U,≤ 0.5
17,C5A A15C C30A A42U C55U C66A,≤ 0.5
18,C4U U26A C33A C34G,≤ 0.5
19,C4U U26G U59C C62A,0.679
20,C4U G18C G51A C66A,≤ 0.5
21,C4U G39A G67A,0.61
22,C5A A15G C33U G44C,≤ 0.5
23,C4U U13C C30G G48U A70U,≤ 0.5
24,C4U G63U,0.778

row,Variant,yeast fitness
1,C4U U16C A42C,0.579
2,C4U U16C A42G,0.72
3,C4U U54A,0.627
4,C4U G17A C34A A57U,≤ 0.5
5,C5A A14C G23A C24G A36U G63A G68A,0.579
6,C4U G58A,0.838
7,C4U G58C,1.02
8,C4U G12A A20G C22U C34U A37G,≤ 0.5
9,C4U G48A C60G,≤ 0.5
10,C4U U26C,1.04
11,C5A A15U,0.626
12,C5A A15G,0.779
13,C4U U28G A57G A69C,≤ 0.5
14,C4U G10C U35C G41A C62G A70U,≤ 0.5
15,C4U G52A A70C,0.646
16,C4U G48A,0.857
17,C4U G48C,0.951
18,C4U G23C C49A G68C,≤ 0.5
19,C4U U16G,1.05
20,C4U U16A,0.993
21,C4U U16C,1.02
22,C4U U26G C29U U47C A65U,≤ 0.5
23,C4U G41C C60G,≤ 0.5
